Most compounds without a hit are left out; they make up all but 2.5% or so of the library.
MEKK3 PB1 HTS – modulators of MEKK3-MEK5 PB1 binding, primary screen, biochemical, wildtype MEKK3, multiplex bead flow cytometry, Alexa488-MEK5. bead-based flow cytometry, Alexa488-MEK5 binding to MEKK3; actives lie on both sides; 0 = blocked by unlabeled MEK5, 100 = vehicle. binding response (% of control), % at 10 µM. 290,000 tested, 1.4% active;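 active = binding response more than 3 SD above or below the average of its plate-row segment, actives on both sides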;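 note: Alexa488 bead fluorescence after subtracting the streptavidin-only scavenger bead signal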
Target sequence (Q99759 whole entry, looked up): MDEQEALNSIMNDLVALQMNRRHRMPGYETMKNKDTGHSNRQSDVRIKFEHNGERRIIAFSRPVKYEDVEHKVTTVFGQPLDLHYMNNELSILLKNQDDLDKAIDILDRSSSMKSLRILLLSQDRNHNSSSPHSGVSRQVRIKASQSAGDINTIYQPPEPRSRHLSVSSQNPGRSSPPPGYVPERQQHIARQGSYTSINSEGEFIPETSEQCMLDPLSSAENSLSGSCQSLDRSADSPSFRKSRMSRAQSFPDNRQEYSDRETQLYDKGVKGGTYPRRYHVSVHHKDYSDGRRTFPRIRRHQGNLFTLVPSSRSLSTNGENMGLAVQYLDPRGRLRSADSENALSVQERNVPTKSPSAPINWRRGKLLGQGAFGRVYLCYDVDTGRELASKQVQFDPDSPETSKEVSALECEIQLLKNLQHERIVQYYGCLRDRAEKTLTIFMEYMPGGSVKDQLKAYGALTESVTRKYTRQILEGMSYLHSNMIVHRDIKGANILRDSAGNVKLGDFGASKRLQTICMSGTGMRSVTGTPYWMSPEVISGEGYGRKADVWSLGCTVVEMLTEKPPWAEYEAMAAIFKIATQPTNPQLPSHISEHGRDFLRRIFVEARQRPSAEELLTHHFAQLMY
ABCG2 block – ABCG2 efflux pump inhibitors, primary screen, multiplex with ABCB1, IgMXP3 cells, flow cytometry; Broad substrate specificity ATP-binding cassette transporter ABCG2 (Homo sapiens), Q9UNQ0; JC-1 efflux; inhibition, % at 6.6 µM; 190,000 tested, 0.1% active; AID 1325, 2008;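 active = inhibition above 80%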;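 note: 0% = DMSO and 100% = nicardipine control wells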
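Measure – % inhibition of efflux relative to nicardipine and DMSO · Test system – ABCG2 IgMXP3 and barcoded ABCB1 CCRF-Adr cell mix · Control set – nicardipine as high control, DMSO as low control · Compound – one concentration, 6.6 µM final · Signal – flow cytometry of retained JC-1 fluorescence · Timing – 10 min exposure at 25 °C with rotation, no wash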
ABCB1 block – ABCB1 efflux pump inhibitors, primary screen, cell-based, multiplex, flow cytometry, ABCG2 counter-screen. ATP-dependent translocase ABCB1 (Homo sapiens), P08183. CCRF-Adr cells, JC-1 efflux. inhibition, % at 6.6 µM. 190,000 tested, 0.067% active; in the data active = inhibition above about 40%;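 note: 0% = vehicle and 100% = reference inhibitor; higher value means more JC-1 retained so stronger ABCB1 efflux block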
MEKK2 mut-MEK5 – MEK5 binding signal on mutant MEKK2 PB1, primary screen, biochemical, multiplex bead flow cytometry, Alexa488-MEK5; Alexa488-MEK5 binding to MEKK2 mutant; percent response, % at 10 µM; 290,000 tested, 0.35% active; in the data active = percent response above about 24%, passing the limit was not always enough
MEKK2 WT-MEK5 – modulators of MEK5 binding to wildtype MEKK2, primary screen, biochemical, multiplex bead flow cytometry, Alexa488-MEK5. 290,000 tested, 1.1% active. Alexa488-MEK5 binding to MEKK2 WT; actives lie on both sides. binding response (% of control), % at 10 µM. Mitogen-activated protein kinase kinase kinase 2 (Homo sapiens), Q9Y2U5; in the data active = binding response below about 67% or above about 130%
Efflux pump inh – inhibitors of Candida efflux pumps in yeast, primary screen, S. cerevisiae, Nile Red, multiplex. S. cerevisiae Candida pump triplex. 330,000 tested, 0.44% active. inhibition, % at 10 µM;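 active = plate passing quality check with inhibition over a set limit, or well fluorescence over plate mean plus 4 SD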;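 note: Nile Red retained in pooled yeast measured as flow cytometry median fluorescence; 0% = buffer negative control and 100% = Enniatin B positive control; higher means more Nile Red kept so more efflux inhibition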
Yeast cmpd fluor – counter-screen for efflux pump inhibitors: compound fluorescence. shares compounds with Efflux pump inh. S. cerevisiae AD/pABC3, flow cytometry. fluorescence ratio to DMSO, % at 10 µM. 1,700 tested, 4% active. AID 588517;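 active = fluorescence ratio to DMSO above its plate's cutoff, the plate mean ratio plus 5 SD, cut at about 210% in these data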;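 note: unstained yeast with no Nile Red so the signal is compound autofluorescence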
Mdr1 pump inh – inhibitors of Candida albicans Mdr1 efflux, confirmation, flow cytometry, singleplex, Cherry Pick1 set | shares compounds with Efflux pump inh | S. cerevisiae AD/CaMDR1, Nile Red efflux | inhibition, % at 10 µM | 1,700 tested, 1% active | AID 588518, 2011; in the data active = inhibition above about 26%;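 note: 0% = DMSO vehicle and 100% = reference inhibitor; higher means more Nile Red retained so more efflux inhibition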
Cdr2 pump inh – inhibitors of Candida albicans Cdr2 efflux pump, confirmation, S. cerevisiae AD/CaCDR2, flow cytometry, cherry pick 1, singleplex; Nile Red retention ratio vs DMSO, % at 10 µM; shares compounds with Efflux pump inh; 1,700 tested, 4% active; Nile Red retention; in the data active = Nile Red retention ratio vs DMSO above about 190%;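 note: higher ratio means more blocking of Cdr2 efflux of the dye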
CaCdr1 efflux inh – inhibitors of Candida albicans Cdr1 efflux pump, confirmation, S. cerevisiae AD/CaCDR1, flow cytometry, cherry pick 1, singleplex; shares compounds with Efflux pump inh; inhibition, % at 10 µM; 1,700 tested, 1% active; Nile Red efflux; AID 588522, 2011;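 active = inhibition above the screen-wide mean plus twice its standard deviation, cut at about 32% in these data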
* hit, by the source's call; . = no result shown.

SMILES | MEKK3 PB1 HTS | ABCG2 block | ABCB1 block | MEKK2 mut-MEK5 | MEKK2 WT-MEK5 | Efflux pump inh | Yeast cmpd fluor | Mdr1 pump inh | Cdr2 pump inh | CaCdr1 efflux inh
O=C1CCN(Cc2ccc(Cl)cc2)N1 | 98 | . | . | -4 | 87 | 2.1* | 98 | 0 | 90 | 0
CC(C)CC(NC(=O)C(COC(C)(C)C)NC(=O)C(Cc1ccc(O)cc1)NC(=O)C(CO)NC(=O)C(Cc1c[nH]c2ccccc12)NC(=O)C(Cc1cnc[nH]1)NC(=O)C1CCC(=O)N1)C(=O)N[C@@H](CCCN=C(N)N)C(=O)N1CCCC1C(=O)NNC(N)=O (some centres undefined) | 117 | . | . | 7 | 120 | . | . | . | . | .
COc1cc(OC)cc(-c2sc3ccc(OC)cc3c2-c2ccc(OCCN3CCOCC3)cc2)c1 | . | . | . | . | . | 160* | 100 | 95* | 102 | 128*
CCN(CC)C(=O)[C@H]1CC(CC(=O)NCCCOC)C(=O)N2CCc3c([nH]c4ccccc34)[C@]12C (some centres undefined) | . | . | . | . | . | 0 | . | . | . | .
O=C(NC1CC2CCCC(C1)N2Cc1cccs1)c1ccc([N+](=O)[O-])cc1 (centres undefined) | 106 | -1 | 1 | 10 | 117 | 0 | . | . | . | .
COc1ccc(N/C=C/C(=O)c2ccc(Cl)cc2)cc1 | 94 | 0 | 0 | -3 | 100 | 15* | 94 | 0 | 100 | 0
CN(C)Cc1c(O)ccc2c1O/C(=C\C=C\c1ccccc1)C2=O | 100 | . | . | -1 | 95 | 0.6* | 83 | 0 | 104 | 0
Cc1ccc(-c2nc(NCc3ccco3)c3ccccc3n2)cc1 | 91 | 3 | -1 | 0 | 109 | 0 | . | . | . | .
CCCOc1ccc(C(=O)Nc2ccc(NC(=O)c3cccs3)cc2)cc1 | 106 | . | . | -2 | 105 | 1.7* | 105 | 0 | 117 | 0
COc1cccc(NC(=O)C(=O)N/N=C/c2cc(C)n(-c3ccc(Cl)c(Cl)c3)c2C)c1 | 108 | 1 | 0 | 9 | 105 | 0.7* | 113 | 0 | 106 | 0
COc1ccc([C@@H]2CC(=O)c3c(O)cc(O)cc3O2)cc1O | . | . | . | . | . | 0 | . | . | . | .
CCn1ncc(N(C)N)c(Cl)c1=O | 94 | 2 | 0 | -3 | 93 | 0 | . | . | . | .
CCOc1ccc(CN(CC)C(=O)c2ccc3c(c2)[nH]c(=O)c(=O)n3CC)cc1OC | 99 | . | . | 4 | 97 | 0 | . | . | . | .
CCOC(=O)CSc1nnc(CSc2nc3sc4c(c3c(=O)[nH]2)CCCC4)n1-c1ccccc1 | 90 | 0 | 0 | -3 | 97 | 0 | . | . | . | .
CCc1ccc(N=C2NC(=O)/C(=C/c3cc(OC)c(O)c(OC)c3)S2)cc1 | 101 | . | . | 4 | 101 | 0.5* | 126 | 0 | 101 | 0
Cc1ccc(S(=O)(=O)N2CCN(C(=O)c3cc4c(C)nn(-c5ccccc5C)c4s3)CC2)cc1 | 108 | 13 | 8 | 3 | 105 | 0 | . | . | . | .
Cc1nn(CCOc2ccccc2)c(=O)n1-c1ccccc1 | 104 | 8 | 1 | 0 | 98 | 0 | . | . | . | .
O=S(=O)(Nc1cc(Sc2ncn[nH]2)c(O)c2ccccc12)c1ccccc1 | 116 | -2 | -1 | -1 | 98 | . | 100 | 0 | 96 | 0
CC(C)Cc1nnc(NS(=O)(=O)Cc2ccccc2)s1 | 102 | 1 | 0 | 12 | 104 | 9.0* | 108 | 0 | 106 | 0
O=C(Nc1ccc2nc3n(c(=O)c2c1)CCCCC3)c1c(F)ccc([N+](=O)[O-])c1F | 97 | . | . | -4 | 96 | 1 | . | . | . | .
O=C(NCCCC1CCCC1)C1CCC(=O)N(Cc2cccc(F)c2)C1 (centres undefined) | 112 | . | . | 7 | 112 | 0 | . | . | . | .
Cc1ccc2nc(-c3ccccc3)cc(C(=O)N3CCN(c4ccccc4O)CC3)c2c1 | . | . | . | . | . | 0 | . | . | . | .
Cc1nnsc1-c1nnc(SCC(=O)c2ccc(C#N)cc2)n1C1CC1 | 96 | . | . | -4 | 99 | 0.6* | 107 | 0 | 108 | 0
Cc1nc(NC(=S)NC(=O)c2ccco2)sc1C(=O)N(C)C | 100 | . | . | 8 | 103 | 5.7* | 79 | 0 | 100 | 0
COc1ccc(-c2oc3ccccc3c2C#Cc2cncn2C)cc1 | . | . | . | . | . | 0 | . | . | . | .
SMILES | MEKK3 PB1 HTS | ABCG2 block | ABCB1 block | MEKK2 mut-MEK5 | MEKK2 WT-MEK5 | Efflux pump inh | Yeast cmpd fluor | Mdr1 pump inh | Cdr2 pump inh | CaCdr1 efflux inh
COCC1CCN(C(=O)c2cc(COc3ccc(OC)c4ccccc34)on2)C1 (centres undefined) | 91 | . | . | -9 | 92 | 7.2* | 105 | 0 | 112 | 0
Cc1ccccc1CN1CCC(n2nccc2NC(=O)CCCc2ccccc2)CC1 | 100 | . | . | -3 | 108 | 1.5* | 88 | 0 | 93 | -1
CCSc1ccccc1C(=O)NCCc1ccccc1 | 98 | 4 | 1 | -1 | 99 | 0 | . | . | . | .
CN(C)/C(CN1CCN(C=O)CC1)=C1\N=C(c2ccccc2)OC1=O | 103 | 1 | 0 | 2 | 99 | 0.5* | 98 | 0 | 94 | 0
Cc1ccc(CN(Cc2cc3cccc(C)c3[nH]c2=O)C(=O)N(C)C)cc1 | 102 | . | . | -4 | 97 | 0 | . | . | . | .
O=C(CNC(=O)c1cccs1)Nc1ccncc1 | . | . | . | . | . | 0 | . | . | . | .
